ChEMBL document CHEMBL1123793, “Analysis of structure-activity relationships in renin substrate analogue inhibitory peptides” (J Med Chem, 1987)
*1 amine or outer side, *2 acyl side, *3 side chain or, on linkers, in order; H or OH if unused. Where a SMILES comes first, the peptide text is derived from it. [ ]: non-standard residue; d: D form. The star is where a group is joined. X2 = CC[C@H](C)[C@H](N*)C(=O)NC(=O)[C@@H](N)Cc1ccccc1; Sta = CC(C)C[C@H](N)[C@@H](O)CC(=O)O; X1 = CC(C)CC(N[*:1])C(O)CC(=O)[*:2]; hhPhe = N[C@@H](CCCc1ccccc1)C(=O)O; X3 = CC(=O)[C@H](CCCCN)N*; Orn = NCCC[C@H](N)C(=O)O; Nva = CCC[C@H](N)C(=O)O; For = O=C*

What follows are compounds tested against T1, Renin (Rattus norvegicus, UniProt P08424) (assay: Inhibitory potency on plasma renin obtained from Sprague-Dawley rats).
T1 sequence (P08424 whole entry): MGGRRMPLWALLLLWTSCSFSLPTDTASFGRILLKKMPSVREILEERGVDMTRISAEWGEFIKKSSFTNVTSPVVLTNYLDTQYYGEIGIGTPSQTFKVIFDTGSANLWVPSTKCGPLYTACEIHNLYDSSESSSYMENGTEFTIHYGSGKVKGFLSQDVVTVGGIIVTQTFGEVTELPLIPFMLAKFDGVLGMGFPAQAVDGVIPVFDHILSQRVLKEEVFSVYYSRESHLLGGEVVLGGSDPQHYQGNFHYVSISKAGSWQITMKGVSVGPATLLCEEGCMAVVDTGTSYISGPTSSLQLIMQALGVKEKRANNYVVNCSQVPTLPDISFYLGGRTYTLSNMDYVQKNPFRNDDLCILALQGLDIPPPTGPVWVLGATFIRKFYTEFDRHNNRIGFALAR
Type: cell-free
Procedure, shortened: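 Dog, rabbit or rat plasma was collected into 5 mM EDTA at 0 °C, spun at 4 °C, then given PMSF 5 mM and 8-hydroxyquinoline sulfate 3 mM. Plasma at pH 7.4 with serial inhibitor dilutions was incubated 1 h at 37 °C, with a 0 °C blank. The reaction was quenched at pH 8.5, and angiotensin I was measured by RIA with ¹²⁵I tracer in anti-AI-coated tubes. The ratio is species IC50 divided by human IC50.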

IC50 [µM] | Compound
> 1 | CC[C@H](C)[C@H](NC(=O)C[C@H](O)[C@H](CC(C)C)NC(=O)[C@H](Cc1c[nH]cn1)NC(=O)[C@H](Cc1ccccc1)NC(=O)[C@@H]1CCCN1C(=O)[C@H](Cc1c[nH]cn1)NC(=O)[C@@H]1CCCN1)C(=O)N[C@@H](Cc1ccccc1)C(N)=O (H-PHPFH[Sta]IF-NH2)

These compounds were tested against T2, Renin (Homo sapiens, UniProt P00797) (assay: Inhibitory activity against human plasma renin).
T2 sequence (P00797 whole entry): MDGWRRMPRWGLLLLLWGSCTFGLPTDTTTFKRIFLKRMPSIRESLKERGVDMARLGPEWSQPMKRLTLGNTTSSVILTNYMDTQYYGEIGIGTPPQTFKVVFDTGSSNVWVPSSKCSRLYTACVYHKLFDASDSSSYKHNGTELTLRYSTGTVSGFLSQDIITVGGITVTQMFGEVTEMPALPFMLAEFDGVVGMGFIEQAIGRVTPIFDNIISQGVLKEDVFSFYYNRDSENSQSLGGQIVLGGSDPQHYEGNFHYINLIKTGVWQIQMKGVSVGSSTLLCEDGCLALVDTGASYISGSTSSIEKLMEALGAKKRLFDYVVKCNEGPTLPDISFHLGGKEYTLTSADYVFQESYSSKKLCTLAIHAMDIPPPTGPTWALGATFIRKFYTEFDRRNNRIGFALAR
Type: cell-free
Procedure, shortened: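 Pooled human plasma from about 500 hypertensive patients, collected by renal vein catheterization into chilled EDTA, trypsin-activated. PMSF 5 mM, 8-hydroxyquinoline sulfate 3 mM and a further 5 mM EDTA were added, giving about 10 ng AI mL⁻¹ h⁻¹. Plasma at pH 7.4 with serial peptide dilutions was incubated 1 h at 37 °C against a 0 °C blank, quenched at pH 8.5, and angiotensin I was measured by RIA.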

Compound | IC50 [µM]
CC(C)C[C@H](NC(=O)[C@H](Cc1c[nH]cn1)NC(=O)[C@H](Cc1ccccc1)NC(=O)[C@@H]1CCCN1C(=O)[C@H](Cc1c[nH]cn1)NC(=O)[C@@H]1CCCN1)[C@@H](O)CC(N)=O (H-PHPFH[Sta]-NH2) | 0.9
CC[C@H](C)[C@H](NC(=O)CC(O)C(CC(C)C)NC(=O)[C@H](Cc1c[nH]cn1)NC(=O)[C@H](Cc1ccccc1)NC(=O)[C@@H]1CCCN1)C(=O)N[C@@H](Cc1c[nH]cn1)C(=O)N[C@@H](CCCCN)C(=O)O (stereo partly drawn) (H-PFH[X1]IHK-OH) | 0.9
H-PHPFRFFVYK-OH | 200
CC(C)CC(NC(=O)[C@H](Cc1cnc[nH]1)NC(=O)[C@H](Cc1ccccc1)NC(=O)[C@@H]1CCCN1C(=O)[C@@H](N)Cc1cnc[nH]1)C(O)CC(=O)N[C@H](C(=O)N[C@@H](Cc1ccc(O)cc1)C(=O)N[C@@H](CCCCN)C(=O)O)C(C)C (stereo partly drawn) (H-HPFH[X1]VYK-OH) | 0.4
H-PHPFHFFFVYK-OH [RIP] | 5.2
CC[C@H](C)[C@H](NC(=O)[C@H](CCCc1ccccc1)NC(=O)[C@H](Cc1c[nH]cn1)NC(=O)[C@H](Cc1cn(C=O)c2ccccc12)NC(=O)[C@@H]1CCCN1C(=O)[C@H](Cc1cn(C=O)c2ccccc12)NC(=O)[C@@H]1CCCN1)C(=O)N[C@@H](Cc1cn(C=O)c2ccccc12)C(N)=O (H-PW(For)PW(For)H[hhPhe]IW(For)-NH2) | 0.049
CC[C@H](C)[C@H](NC(=O)CC(O)C(CC(C)C)NC(=O)[C@H](Cc1ccccc1)NC(=O)[C@H](Cc1ccccc1)NC(=O)[C@@H]1CCCN1)C(=O)NC(=O)[C@@H](N)Cc1ccccc1 (stereo partly drawn) | 0.43
CCC[C@H](NC(=O)[C@H](Cc1c[nH]cn1)NC(=O)[C@H](Cc1ccccc1)NC(=O)[C@@H]1CCCN1C(=O)[C@H](Cc1c[nH]cn1)NC(=O)[C@@H]1CCCN1)C(=O)N[C@H](C(=O)NC(=O)[C@@H](N)Cc1ccccc1)[C@@H](C)CC (H-PHPFH[Nva]-X2) | > 1000
CC[C@H](C)[C@H](NC(=O)[C@H](CCCc1ccccc1)NC(=O)[C@H](Cc1c[nH]cn1)NC(=O)[C@H](Cc1cn(C=O)c2ccccc12)NC(=O)[C@@H]1CCCN1)C(=O)N[C@@H](Cc1cn(C=O)c2ccccc12)C(N)=O (H-PW(For)H[hhPhe]IW(For)-NH2) | 0.24
CC[C@H](C)[C@H](NC(=O)[C@H](CCCc1ccccc1)NC(=O)[C@H](CCCCN)NC(=O)[C@H](Cc1ccccc1)NC(=O)[C@@H]1CCCN1C(=O)[C@H](Cc1c[nH]cn1)NC(=O)[C@@H]1CCCN1)C(=O)N[C@@H](Cc1ccccc1)C(N)=O (H-PHPFK[hhPhe]IF-NH2) | 3.9
CC[C@H](C)[C@H](NC(=O)CC(O)C(CC(C)C)NC(=O)[C@@H](N)Cc1ccccc1)C(=O)NC(=O)[C@@H](N)Cc1ccccc1 (stereo partly drawn) | > 100
CC[C@H](C)[C@H](NC(=O)CC(O)C(CC(C)C)NC(=O)[C@H](Cc1cnc[nH]1)NC(=O)[C@H](Cc1ccccc1)NC(=O)[C@@H]1CCCN1)C(=O)NC(=O)[C@@H](N)Cc1ccccc1 (stereo partly drawn) | 0.22
CC(C)[C@H](NC(=O)[C@H](Cc1ccccc1)NC[C@H](Cc1ccccc1)NC(=O)[C@H](Cc1cnc[nH]1)NC(=O)[C@H](Cc1ccccc1)NC(=O)[C@@H]1CCCN1C(=O)[C@H](N)Cc1cnc[nH]1)C(=O)N[C@@H](Cc1ccc(O)cc1)C(=O)O | 0.58
CC[C@H](C)[C@H](NC(=O)[C@H](CCCc1ccccc1)NC(=O)[C@H](Cc1c[nH]cn1)NC(=O)[C@H](Cc1cn(C=O)c2ccccc12)NC(=O)[C@@H]1CCCN1)C(=O)N[C@@H](Cc1ccccc1)C(N)=O (H-PW(For)H[hhPhe]IF-NH2) | 0.067
CC(C)CC(NC(=O)[C@H](Cc1c[nH]cn1)NC(=O)[C@H](Cc1ccccc1)NC(=O)[C@@H]1CCCN1)C(O)CC(N)=O (stereo partly drawn) | 68
CC[C@H](C)[C@H](NC(=O)[C@H](CCCc1ccccc1)NC(=O)[C@H](Cc1cnc[nH]1)NC(=O)[C@H](Cc1ccccc1)NC(=O)[C@@H]1CCCN1C(C)=O)C(=O)N[C@@H](Cc1cnc[nH]1)C(=O)N[C@@H](CCCCN)C(C)=O (Ac-PFH[hhPhe]IH-X3) | 0.046
CC(C)[C@H](NC(=O)[C@H](CCCN)NC(=O)[C@H](Cc1c[nH]cn1)NC(=O)[C@H](Cc1ccccc1)NC(=O)[C@@H]1CCCN1)C(=O)N[C@@H](Cc1ccc(O)cc1)C(=O)N[C@@H](CCCCN)C(N)=O (H-PFH[Orn]VYK-NH2) | 100
H-PFHFFVYK-NH2 | 100

Further lines, results first:

IC50 [µM] | Compound
0.04 | CC[C@H](C)[C@H](NC(=O)CC(O)C(CC(C)C)NC(=O)[C@H](Cc1cnc[nH]1)NC(=O)[C@H](Cc1ccccc1)NC(=O)[C@@H]1CCCN1C(C)=O)C(=O)N[C@@H](Cc1cnc[nH]1)C(=O)N[C@@H](CCCCN)C(=O)O (stereo partly drawn) (Ac-PFH[X1]IHK-OH)
0.03 | CC[C@H](C)[C@H](NC(=O)[C@H](CCCc1ccccc1)NC(=O)[C@H](Cc1cnc[nH]1)NC(=O)[C@H](Cc1ccccc1)NC(=O)[C@@H]1CCCN1C(=O)[C@H](Cc1cnc[nH]1)NC(=O)[C@@H]1CCCN1)C(=O)N[C@@H](Cc1cnc[nH]1)C(=O)N[C@@H](CCCCN)C(C)=O (H-PHPFH[hhPhe]IH-X3)
0.03 | CC[C@H](C)[C@H](NC(=O)[C@H](CCCc1ccccc1)NC(=O)[C@H](Cc1c[nH]cn1)NC(=O)[C@H](Cc1ccccc1)NC(=O)[C@@H]1CCCN1C(=O)[C@H](Cc1c[nH]cn1)NC(=O)[C@@H]1CCCN1)C(=O)N[C@@H](Cc1ccccc1)C(N)=O (H-PHPFH[hhPhe]IF-NH2)
0.03 | CC[C@H](C)[C@H](NC(=O)[C@H](CCCc1ccccc1)NC(=O)[C@H](Cc1c[nH]cn1)NC(=O)[C@H](Cc1cn(C=O)c2ccccc12)NC(=O)[C@@H]1CCCN1C(=O)[C@H](Cc1cn(C=O)c2ccccc12)NC(=O)[C@@H]1CCCN1)C(=O)N[C@@H](Cc1ccccc1)C(N)=O (H-PW(For)PW(For)H[hhPhe]IF-NH2)
0.03 | CC[C@H](C)[C@H](NC(=O)CC(O)C(CC(C)C)NC(=O)[C@H](Cc1ccccc1)NC(=O)[C@H](Cc1ccccc1)NC(=O)[C@@H]1CCCN1C(=O)[C@H](Cc1c[nH]cn1)NC(=O)[C@@H]1CCCN1)C(=O)NC(=O)[C@@H](N)Cc1ccccc1 (stereo partly drawn) (H-PHPFF[X1]-X2)
0.027 | CC[C@H](C)[C@H](NC(=O)[C@H](CCCc1ccccc1)NC(=O)[C@H](Cc1c[nH]cn1)NC(=O)[C@H](Cc1ccccc1)NC(=O)[C@@H]1CCCN1C(=O)[C@H](Cc1cn(C=O)c2ccccc12)NC(=O)[C@@H]1CCCN1)C(=O)N[C@@H](Cc1cn(C=O)c2ccccc12)C(N)=O (H-PW(For)PFH[hhPhe]IW(For)-NH2)
0.027 | CC(C)[C@H](NC(=O)[C@@H](CCCc1ccccc1)NC(=O)[C@H](Cc1c[nH]cn1)NC(=O)[C@H](Cc1ccccc1)NC(=O)[C@@H]1CCCN1C(=O)[C@H](Cc1c[nH]cn1)NC(=O)[C@@H]1CCCN1)C(=O)N[C@@H](Cc1ccc(O)cc1)C(=O)N[C@@H](CCCCN)C(N)=O
0.02 | CC[C@H](C)[C@H](NC(=O)CC(O)C(CC(C)C)NC(=O)[C@H](Cc1cnc[nH]1)NC(=O)[C@H](Cc1ccccc1)NC(=O)[C@@H]1CCCN1C(=O)[C@H](Cc1cnc[nH]1)NC(=O)[C@@H]1CCCN1C(C)=O)C(=O)N[C@@H](Cc1cnc[nH]1)C(=O)N[C@@H](CCCCN)C(=O)O (stereo partly drawn) (Ac-PHPFH[X1]IHK-OH)
0.016 | CC[C@H](C)[C@H](NC(=O)CC(O)C(CC(C)C)NC(=O)[C@H](Cc1cnc[nH]1)NC(=O)[C@H](Cc1ccccc1)NC(=O)[C@@H]1CCCN1C(=O)[C@H](Cc1cn(C=O)c2ccccc12)NC(=O)[C@@H]1CCCN1)C(=O)N[C@@H](Cc1cn(C=O)c2ccccc12)C(N)=O (stereo partly drawn) (H-PW(For)PFH[X1]IW(For)-NH2)
